Tested on: patients with myelofibrosis
Test: Phase I safety: drug-related adverse events, DLTs, tolerability
Type: in vivo, human
Summary of the method: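 Design was 3+3 dose escalation of oral test compound QD (75–400 mg) or BID (100–400 mg) in 28-day cycles. AEs were graded by CTCAE v4.0 with causality, alongside labs, ECGs, vital signs and physical exams. A DLT was grade 4 cytopenia, other grade 3/4 hematologic toxicity, or grade 3/4 non-hematologic toxicity, excluding manageable GI events. The population was all patients dosed ≥1 time.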

[1] = baseline platelet count <100 × 10^9/l
[2] = baseline platelet count <100 × 10^9/l (n=16)
[3] = baseline platelet count ⩾100 × 10^9/l
[4] = baseline platelet count ⩾100 × 10^9/l (n=32)

C[C@H](Nc1cc(-c2cnn(C)c2)cc(Nc2cnccn2)n1)c1ccc(F)cc1 [NS-018]
Cases of anemia (grade 2) (300 mg QD): 1 case
Rate of discontinuations owing to AEs (300 mg QD): 13%
Drug-related anemia, Grade 1/2 (300 mg QD (n=16)): 1 (6) n (%)
Drug-related anemia, all grades (300 mg QD (n=16)): 1 (6) n (%)
Drug-related diarrhea, all grade (300 mg QD (n=16)): 2 (13) n (%)
Drug-related diarrhea, grade 3 or 4 (300 mg QD (n=16)): 0 n (%)
Drug-related dizziness, all grade (300 mg QD (n=16)): 3 (19) n (%)
Drug-related dizziness, grade 3 or 4 (300 mg QD (n=16)): 1 (6) n (%)
Drug-related esophageal reflux, all grade (300 mg QD (n=16)): 1 (6) n (%)
Drug-related esophageal reflux, grade 3 or 4 (300 mg QD (n=16)): 0 n (%)
Drug-related headache, all grade (300 mg QD (n=16)): 2 (13) n (%)
Drug-related headache, grade 3 or 4 (300 mg QD (n=16)): 0 n (%)
Drug-related nausea, all grade (300 mg QD (n=16)): 0 n (%)
Drug-related paresthesia, all grade (300 mg QD (n=16)): 1 (6) n (%)
Drug-related paresthesia, grade 3 or 4 (300 mg QD (n=16)): 0 n (%)
Drug-related thrombocytopenia, Grade 1/2 (300 mg QD (n=16)): 0 n (%)
Drug-related thrombocytopenia, Grade 3 (300 mg QD (n=16)): 2 (13) n (%)
Drug-related thrombocytopenia, Grade 4 (300 mg QD (n=16)): 1 (6) n (%)
Drug-related thrombocytopenia, all grades (300 mg QD (n=16)): 3 (19) n (%)
Drug-related vomiting, all grade (300 mg QD (n=16)): 1 (6) n (%)
Drug-related vomiting, grade 3 or 4 (300 mg QD (n=16)): 0 n (%)
Drug-related weight increased, all grade (300 mg QD (n=16)): 0 n (%)
Drug-related grade 3 dyspnea (300 mg QD cohort): 6%
Patients who discontinued owing to AEs (beyond DLT) (400 mg BID): 2 patients
Drug-related anemia, Grade 1/2 (400 mg BID (n=8)): 1 (13) n (%)
Drug-related anemia, Grade 3 (400 mg BID (n=8)): 1 (13) n (%)
Drug-related anemia, Grade 4 (400 mg BID (n=8)): 0 n (%)
Drug-related anemia, all grades (400 mg BID (n=8)): 2 (25) n (%)
Drug-related diarrhea, all grade (400 mg BID (n=8)): 1 (13) n (%)
Drug-related diarrhea, grade 3 or 4 (400 mg BID (n=8)): 0 n (%)
Drug-related dizziness, all grade (400 mg BID (n=8)): 2 (25) n (%)
Drug-related dizziness, grade 3 or 4 (400 mg BID (n=8)): 1 (13) n (%)
Drug-related esophageal reflux, all grade (400 mg BID (n=8)): 0 n (%)
Drug-related headache, all grade (400 mg BID (n=8)): 1 (13) n (%)
Drug-related headache, grade 3 or 4 (400 mg BID (n=8)): 0 n (%)
Drug-related nausea, all grade (400 mg BID (n=8)): 0 n (%)
Drug-related paresthesia, all grade (400 mg BID (n=8)): 0 n (%)
Drug-related thrombocytopenia, Grade 1/2 (400 mg BID (n=8)): 0 n (%)
Drug-related thrombocytopenia, Grade 3 (400 mg BID (n=8)): 1 (13) n (%)
Drug-related thrombocytopenia, Grade 4 (400 mg BID (n=8)): 0 n (%)
Drug-related thrombocytopenia, all grades (400 mg BID (n=8)): 1 (13) n (%)
Drug-related vomiting, all grade (400 mg BID (n=8)): 0 n (%)
Drug-related weight increased, all grade (400 mg BID (n=8)): 0 n (%)
DLT: grade 3 dizziness (400 mg BID cohort): 1 patient
Tolerability as judged by the Safety Review Committee (400 mg BID/QD, based on proportion of drug-related neurological AEs): intolerable
Drug-related anemia, Grade 1/2 (400 mg QD (n=4)): 1 (25) n (%)
Drug-related anemia, all grades (400 mg QD (n=4)): 1 (25) n (%)
Drug-related diarrhea, all grade (400 mg QD (n=4)): 1 (25) n (%)
Drug-related diarrhea, grade 3 or 4 (400 mg QD (n=4)): 0 n (%)
Drug-related dizziness, all grade (400 mg QD (n=4)): 1 (25) n (%)
Drug-related dizziness, grade 3 or 4 (400 mg QD (n=4)): 0 n (%)
Drug-related esophageal reflux, all grade (400 mg QD (n=4)): 0 n (%)
Drug-related headache, all grade (400 mg QD (n=4)): 0 n (%)
Drug-related nausea, all grade (400 mg QD (n=4)): 1 (25) n (%)
Drug-related nausea, grade 3 or 4 (400 mg QD (n=4)): 0 n (%)
Drug-related paresthesia, all grade (400 mg QD (n=4)): 1 (25) n (%)
Drug-related paresthesia, grade 3 or 4 (400 mg QD (n=4)): 0 n (%)
Drug-related thrombocytopenia, all grades (400 mg QD (n=4)): 0 n (%)
Drug-related vomiting, all grade (400 mg QD (n=4)): 0 n (%)
Drug-related weight increased, all grade (400 mg QD (n=4)): 1 (25) n (%)
Drug-related weight increased, grade 3 or 4 (400 mg QD (n=4)): 0 n (%)
Recommended phase II dose (RP2D) (QD, oral): 300 mg
Additional patients (beyond DLT) who discontinued owing to AEs (all cohorts): 7 patients
Dose reduction owing to dizziness (all cohorts): 4 n
Patients with dose reductions owing to AEs (all cohorts): 11 patients
Patients with dose-limiting toxicities (DLTs) (all cohorts (n=48)): 2 patients
Treatment discontinuation because of AEs (all cohorts (n=48), data cutoff 21 July 2015): 8 n
Drug-related anemia, Grade 1/2 (all dose cohorts (n=48)): 4 (8) n (%)
Drug-related anemia, Grade 3 (all dose cohorts (n=48)): 3 (6) n (%)
Drug-related anemia, Grade 4 (all dose cohorts (n=48)): 0 n (%)
Drug-related anemia, all grades (all dose cohorts (n=48)): 7 (15) n (%)
Drug-related diarrhea, all grade (all dose cohorts (n=48)): 7 (15) n (%)
Drug-related diarrhea, grade 3 or 4 (all dose cohorts (n=48)): 0 n (%)
Drug-related dizziness, all grade (all dose cohorts (n=48)): 11 (23) n (%)
Drug-related dizziness, grade 3 or 4 (all dose cohorts (n=48)): 3 (6) n (%)
Drug-related esophageal reflux, all grade (all dose cohorts (n=48)): 3 (6) n (%)
Drug-related esophageal reflux, grade 3 or 4 (all dose cohorts (n=48)): 0 n (%)
Drug-related headache, all grade (all dose cohorts (n=48)): 3 (6) n (%)
Drug-related headache, grade 3 or 4 (all dose cohorts (n=48)): 0 n (%)
Drug-related nausea, all grade (all dose cohorts (n=48)): 9 (19) n (%)
Drug-related nausea, grade 3 or 4 (all dose cohorts (n=48)): 1 (2) n (%)
Drug-related paresthesia, all grade (all dose cohorts (n=48)): 4 (8) n (%)
Drug-related paresthesia, grade 3 or 4 (all dose cohorts (n=48)): 1 (2) n (%)
Drug-related thrombocytopenia, Grade 1/2 (all dose cohorts (n=48)): 5 (10) n (%)
Drug-related thrombocytopenia, Grade 3 (all dose cohorts (n=48)): 5 (10) n (%)
Drug-related thrombocytopenia, Grade 4 (all dose cohorts (n=48)): 3 (6) n (%)
Drug-related thrombocytopenia, all grades (all dose cohorts (n=48)): 13 (27) n (%)
Drug-related vomiting, all grade (all dose cohorts (n=48)): 3 (6) n (%)
Drug-related vomiting, grade 3 or 4 (all dose cohorts (n=48)): 0 n (%)
Drug-related weight increased, all grade (all dose cohorts (n=48)): 4 (8) n (%)
Drug-related weight increased, grade 3 or 4 (all dose cohorts (n=48)): 0 n (%)
Drug-related anemia, all grades (all patients (n=48)): 15%
Drug-related anemia, grade 3/4 (all patients (n=48)): 6%
Drug-related dizziness (all patients (n=48)): 23%
Drug-related nausea (all patients (n=48)): 19%
Drug-related thrombocytopenia, all grades (all patients (n=48)): 27%
Drug-related thrombocytopenia, grade 3/4 (all patients (n=48)): 17%
Drug-related thrombocytopenia, all grades [1]: 44%
Drug-related thrombocytopenia, grade 3/4 [1]: 38%
Drug-related thrombocytopenia, Grade 1/2 [2]: 1 (6) n (%)
Drug-related thrombocytopenia, Grade 3 [2]: 3 (19) n (%)
Drug-related thrombocytopenia, Grade 4 [2]: 3 (19) n (%)
Drug-related thrombocytopenia, all grades [2]: 7 (44) n (%)
Drug-related thrombocytopenia, all grades [3]: 19%
Drug-related thrombocytopenia, grade 3/4 [3]: 6%
Drug-related thrombocytopenia, Grade 1/2 [4]: 4 (13) n (%)
Drug-related thrombocytopenia, Grade 3 [4]: 2 (6) n (%)
Drug-related thrombocytopenia, Grade 4 [4]: 0 n (%)
Drug-related thrombocytopenia, all grades [4]: 6 (19) n (%)
Grade 4 neurologic events (during the study): No grade 4 neurologic events

— paper PMC5292677 (Leukemia, 2016)
